According to ChEMBL document CHEMBL1122652, “Intensely potent morpholinyl anthracyclines” (J Med Chem, 1984):
Active and inactive are the calls of the source.

Tests used:
Mus musculus [1] = assay: Antitumor activity against mice baering P388 leukemia (10e6 cells) implanted ip on day 0, after treatment with single ip dose 0.4 mg/kg on day 1.; type: functional; conditions: route intraperitoneal
Calf thymus DNA [2] = assay: Change in thermal denaturation temperature of calf thymus DNA; type: nucleic-acid assay; conditions: Bos taurus
How it was run: (§1)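 Calf thymus DNA with drug at 5.2 X 10^-6 M in 0.01 M phosphate buffer pH 7 containing EDTA and 5% Me2SO. ΔTm is the thermal denaturation temperature of the DNA–drug complex minus that of DNA alone. Values <1 count as insignificant binding.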

Nucleic Acid [3] = assay: Inhibition of [3H]uridine incorporation into proliferating L1210 cells.; type: functional, cell-based; conditions: Mus musculus
How it was run: (§2)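 Actively growing L1210 cells in culture were exposed to drug, which was first dissolved in Me2SO and diluted to 1% Me2SO final. Incorporation of [3H]thymidine into DNA or [3H]uridine into RNA was measured. ED50 is the drug concentration giving 50% inhibition.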

Nucleic Acid [4] = assay: Inhibition of [3H]thymidine incorporation into proliferating L1210 cells.; type: functional, cell-based; conditions: Mus musculus; how it was run: as §2
[5] = Partition coefficient (log P) was the log of ratio of concentration in octanol / water partitioned concentration in phosphate buffer at pH 7.4.; type: physicochemical
Mus musculus [6] = assay: Antitumor activity against mice baering P388 leukemia (10e6 cells) implanted ip on day 0, after treatment with single ip dose 0.05 mg/kg on day 1.; type: functional; conditions: route intraperitoneal
How it was run: (§3)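 Mice implanted ip with 10^6 P388 leukemia cells on day 0, then dosed ip either once on day 1 or on days 5, 9 and 13 once the tumour was systemic. Efficacy is T/C, the mean survival time of treated over control mice, expressed as %. T/C > 120% counts as active. The optimum dose is reported.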

Mus musculus [7] = assay: Antitumor activity against mice baering P388 leukemia (10e6 cells) implanted ip on day 0, after treatment with three ip doses (0.2 mg/kg) on day 5,9,13 when tumor became systemic.; type: functional; how it was run: as §3
Mus musculus [8] = assay: Antitumor activity against mice baering P388 leukemia (10e6 cells) implanted ip on day 0, after treatment with single ip dose 0.25 mg/kg on day 1.; type: functional; conditions: route intraperitoneal; how it was run: as §3
Calf thymus DNA [9] = assay: (§4) Effect on thermal denaturation temperature (delta Tm) of helical DNA; type: nucleic-acid assay; conditions: Bos taurus
How it was run: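 ΔTm was taken as the Tm of the drug–calf thymus DNA complex minus the Tm of DNA alone. Drug was at 5.2 × 10^-6 M in 0.01 M phosphate buffer (pH 7) containing EDTA and 5% Me2SO. Values below 1 were considered insignificant binding.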

Mus musculus [10] = assay: Antitumor activity against mice baering P388 leukemia (10e6 cells) implanted ip on day 0, after treatment with three ip doses (8 mg/kg) on day 5,9,13 when tumor became systemic.; type: functional
Mus musculus [11] = assay: Antitumor activity against mice baering P388 leukemia (10e6 cells) implanted ip on day 0, after treatment with three ip doses (50 mg/kg) on day 5,9,13 when tumor became systemic.; type: functional; how it was run: as §3
Mus musculus [12] = assay: Antitumor activity against mice bearing P388 leukemia implanted ip on day 0, after treatment with single iv dose 10 mg/kg on day 1.; type: functional
Mus musculus [13] = assay: Antitumor activity against mice bearing B16 melanoma implanted ip on day 0, after treatment with three ip doses 10 mg/kg on day 1,5,9 when tumor had become systemic.; type: functional; conditions: route intraperitoneal
Mus musculus [14] = assay: Antitumor activity against mice baering P388 leukemia (10e6 cells) implanted ip on day 0, after treatment with single ip dose 7.5 mg/kg on day 1.; type: functional; conditions: route intraperitoneal
Mus musculus [15] = assay: Antitumor activity against mice bearing P388 leukemia implanted ip on day 0, after treatment with three po doses on day 1,5,9 when the tumor had become systemic; Inactive; type: functional, organism-based
Mus musculus [16] = assay: Antitumor activity against mice bearing L1210 leukemia implanted ip on day 0, after treatment with single ip dose 10 mg/kg on day 1.; type: functional; conditions: route intraperitoneal
Mus musculus [17] = assay: Antitumor activity against mice baering P388 leukemia (10e6 cells) implanted ip on day 0, after treatment with single ip dose 4.0 mg/kg on day 1.; type: functional; conditions: route intraperitoneal; how it was run: as §3
Mus musculus [18] = assay: Antitumor activity (treated/control) against mice bearing B16 melanoma implanted ip on day 0, after treatment with 3 ip doses 0.0063 mg/kg on day 1,5,9 when tumor had become systemic.; type: functional; conditions: route intraperitoneal
How it was run: (§5)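 Mice tumour-implanted on day 0 as in the P388 ip screen. Dosing was iv for P388 (day 1), po for P388 (days 1, 5, 9), and ip for L1210 (day 1) and for B16 melanoma (days 1, 5, 9). Efficacy is T/C % of mean survival time of treated over control mice, at the optimum dose.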

Mus musculus [19] = assay: Antitumor activity (treated/control) against mice bearing L1210 leukemia implanted ip on day 0, after treatment with single ip dose 0.025 mg/kg on day 1.; type: functional; conditions: route intraperitoneal; how it was run: as §5
Calf thymus DNA [20] = assay: as §4; type: functional; conditions: Bos taurus; how it was run: as §1
Mus musculus [21] = assay: Antitumor activity (treated/control) against mice bearing P388 leukemia implanted ip on day 0, after treatment with single iv dose 0.05 mg/kg on day 1.; type: functional; how it was run: as §5
Mus musculus [22] = assay: Antitumor activity (treated/control) against mice bearing P388 leukemia implanted ip on day 0, after treatment with three po doses 0.1 mg/kg on days1,5,9 when the tumor had become systemic; type: functional; how it was run: as §5
Mus musculus [23] = assay: Antitumor activity against mice baering P388 leukemia (10e6 cells) implanted ip on day 0, after treatment with three ip doses (0.5 mg/kg) on day 5,9,13 when tumor became systemic.; type: functional

Row | Compound | ΔTm (Calf thymus DNA [2]) [°C] | ED50 (Nucleic Acid [3]) [nM] | ED50 (Nucleic Acid [4]) [nM] | logD [5] | further results
1 | COc1cccc2c1C(=O)c1c(O)c3c(c(O)c1C2=O)C[C@@](O)(C(O)CO)CC3OC1CC(N2CCOCC2)C(O)C(C)O1.Cl (stereo not given in full) | 3.9 | 3300 | 7500 | – | T/C (Mus musculus [1]): >145%
2 | COc1cccc2c1C(=O)c1c(O)c3c(c(O)c1C2=O)C[C@@](O)(C(C)O)CC3OC1CC(N2CCOCC2)C(O)C(C)O1 (stereo not given in full) | 4.1 | 530 | 2200 | 2.03 | –
3 | COc1cccc2c1C(=O)c1c(O)c3c(c(O)c1C2=O)C[C@@](O)(C(O)CO)CC3OC1CC(N2CCOCC2C#N)C(O)C(C)O1 (stereo not given in full) | 4.5 | 3 | 21 | 1.56 | T/C (Mus musculus [6]): 183%; T/C (Mus musculus [7]): 150%
4 | COc1cccc2c1C(=O)c1c(O)c3c(c(O)c1C2=O)C[C@@](O)(C(C)=O)CC3OC1CC(N2CCOCC2C#N)C(O)C(C)O1 (stereo not given in full) | 6.3 | 2 | 12 | – | T/C (Mus musculus [8]): 175%
5 | COc1cccc2c1C(=N)c1c(O)c3c(c(O)c1C2=O)C[C@@](O)(C(O)CO)CC3OC1CC(N2CCOCC2C#N)C(O)C(C)O1 (stereo not given in full) | – | 75 | 580 | – | ΔTm (Calf thymus DNA [9]): 0.8 °C
6 | COc1cccc2c1C(=O)c1c(O)c3c(c(O)c1C2=O)C[C@@](O)(C(=O)CO)CC3OC1CC(N2CCOCC2)C(O)C(C)O1.Cl (stereo not given in full) | 9.6 | 170 | 710 | 1.73 | T/C (Mus musculus [6]): 182%
7 | COc1cccc2c1C(=O)c1c(O)c3c(c(O)c1C2=O)C[C@@](O)(C(C)=O)C[C@@H]3O[C@H]1C[C@H](N)[C@H](O)[C@H](C)O1.Cl [DAUNORUBICIN HYDROCHLORIDE] | 10.5 | 330 | 660 | 0.66 | T/C (Mus musculus [10]): 130%
8 | COc1cccc2c1C(=N)c1c(O)c3c(c(O)c1C2=O)C[C@@](O)(C(O)CO)CC3OC1CC(N2CCOCC2)C(O)C(C)O1.Cl (stereo not given in full) | 1.6 | 24000 | > 100000 | 1.43 | T/C (Mus musculus [11]): >161%
9 | COc1cccc2c1C(=O)c1c(O)c3c(c(O)c1C2=O)C[C@@](O)(C(C)O)CC3OC1CC(N2CCOCC2C#N)C(O)C(C)O1 (stereo not given in full) | 4.2 | 2 | 19 | – | –
10 | COc1cccc2c1C(=O)c1c(O)c3c(c(O)c1C2=O)C[C@@](O)(C(=O)CO)C[C@@H]3O[C@H]1C[C@H](N)[C@H](O)[C@H](C)O1.Cl [DOXORUBICIN HYDROCHLORIDE] | 12.8 | 580 | 1600 | – | T/C (Mus musculus [12]): 178%; T/C (Mus musculus [10]): 160%; T/C (Mus musculus [13]): 278%; T/C (Mus musculus [14]): 252%; T/C (Mus musculus [15]): inactive; T/C (Mus musculus [16]): 185%
11 | COc1cccc2c1C(=O)c1c(O)c3c(c(O)c1C2=O)C[C@@](O)(C(C)=O)CC3OC1CC(N2CCOCC2)C(O)C(C)O1.Cl (stereo not given in full) | 6.6 | 100 | 760 | 2.31 | T/C (Mus musculus [8]): 155%
12 | COc1cccc2c1C(=N)c1c(O)c3c(c(O)c1C2=O)C[C@@](O)(C(=O)CO)CC3OC1CC(N2CCOCC2)C(O)C(C)O1.Cl (stereo not given in full) | 4.3 | 1300 | 2600 | 1.8 | T/C (Mus musculus [17]): >215%
13 | COc1cccc2c1C(=O)c1c(O)c3c(c(O)c1C2=O)C[C@@](O)(C(=O)CO)CC3OC1CC(N2CCOCC2C#N)C(O)C(C)O1 (stereo not given in full) | – | 0.53 | 3 | – | T/C (Mus musculus [18]): >148%; T/C (Mus musculus [19]): 164%; ΔTm (Calf thymus DNA [20]): 8.7 °C; T/C (Mus musculus [21]): 152%; T/C (Mus musculus [22]): >158%
14 | COc1cccc2c1C(=N)c1c(O)c3c(c(O)c1C2=O)C[C@@](O)(C(=O)CO)CC3OC1CC(N2CCOCC2C#N)C(O)C(C)O1 (stereo not given in full) | – | 4.7 | 31 | 1.97 | ΔTm (Calf thymus DNA [9]): 3.2 °C; T/C (Mus musculus [23]): 157%
